Assay results reported in ChEMBL document CHEMBL4837261, “Optimization of TopoIV Potency, ADMET Properties, and hERG Inhibition of 5-Amino-1,3-dioxane-Linked Novel Bacterial Topoisomerase Inhibitors: Identification of a Lead with In Vivo Efficacy against MRSA” (J Med Chem, 2021).
≈ marks a conversion by molar mass, not a printed value.

Key:
[1] = Metabolic stability in CD1 mouse liver microsomes assessed as intrinsic clearance at 2 uM measured up to 120 mins by LC-MS/MS analysis; type: ADME, Microsome; conditions: 2 h
[2] = Metabolic stability in CD1 mouse liver microsomes assessed as half life at 2 uM measured up to 120 mins by LC-MS/MS analysis; type: ADME, Microsome
Topoisomerase IV = Topoisomerase IV (Staphylococcus aureus, UniProt P0C1S7+P0C1U9); test: Inhibition of Staphylococcus aureus topoisomerase IV decatenation activity using kDNA as substrate by ethidium bromide/bromophenol blue staining based agarose gel electrophoresis analysis; type: protein-complex assay
Staphylococcus aureus [3] = test: Antibacterial activity against Staphylococcus aureus harbouring GyrA D83N mutant by CLSI method; type: functional
Staphylococcus aureus [4] = test: Antibacterial activity against Staphylococcus aureus ATCC 29213 by CLSI method; type: functional
Staphylococcus aureus [5] = test: Antibacterial activity against Staphylococcus aureus 3527 by CLSI method; type: functional
DNA gyrase [6] = target: DNA gyrase (Staphylococcus aureus, UniProt P0A0K8+P20831); test: Inhibition of Staphylococcus aureus Gyrase supercoiling activity assessed as reduction in supercoiling pBR322 DNA by measuring relaxation by bromophenol blue staining based TAE gel method; type: protein-complex assay
[7] = Growth inhibition of human K/VP.5 cells incubated for 48 hrs by NBTI cell counting analysis; type: functional; conditions: K562, 48 h
Staphylococcus aureus [8] = test: Antibacterial activity against methicillin-resistant Staphylococcus aureus USA300 by CLSI method; type: functional
Staphylococcus aureus [9] = test: Antibacterial activity against cystic fibrosis isolate Staphylococcus aureus by CLSI method; type: functional
K562 = test: Growth inhibition of log-phase human K562 cells incubated for 48 hrs by NBTI cell counting analysis; type: functional, cell-based; conditions: Homo sapiens, K562, 48 h; read-out: IC50
CYP2C9 = CYP2C9 (Homo sapiens, UniProt P11712); test: Inhibition of CYP2C9 (unknown origin) at 10 uM relative to control; type: ADME
CYP2B6 = CYP2B6 (Homo sapiens, UniProt P20813); test: Inhibition of CYP2B6 (unknown origin) at 10 uM relative to control; type: ADME
CYP1A2 = CYP1A2 (Homo sapiens, UniProt P05177); test: Inhibition of CYP1A2 (unknown origin) at 10 uM relative to control; type: ADME
CYP2C19 = CYP2C19 (Homo sapiens, UniProt P33261); test: Inhibition of CYP2C19 (unknown origin) at 10 uM relative to control; type: ADME
[10] = target: 5-hydroxytryptamine receptor 2B (Homo sapiens) (UniProt P41595); test: Displacement of [3H]Lysergic acid diethylamide from human recombinant 5HT2B receptor expressed in CHO-K1 cells at 100 uM by radioligand binding assay; type: cell-based
Staphylococcus aureus [11] = test: Selectivity index, ratio of IC50 for inhibition of Staphylococcus aureus topoisomerase IV decatenation activity to IC50 for inhibition of Staphylococcus aureus DNA gyrase supercoiling activity
In short: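 Both IC50s were measured in gel-based assays with S. aureus enzymes: supercoiling inhibition for DNA gyrase and decatenation inhibition for TopoIV. The ratio is TopoIV IC50 divided by gyrase IC50.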

[12] = Metabolic stability in CD1 mouse microsomes assessed as half life; type: ADME, Microsome
HepaRG = test: Cytotoxicity against human HepaRG cells at 100 uM by ATP depletion assay; type: cell-based
In short: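 An ATP depletion read-out in HepaRG cells gave cytotoxicity across 0.01–100 μM, reported as % cytotoxicity at 100 μM.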

[13] = target: Acetylcholinesterase (Homo sapiens) (UniProt P22303); test: Inhibition of human recombinant acetylcholinesterase receptor expressed in HEK293 cells at 100 uM by spectrophotometry; type: cell-based
[14] = Metabolic stability in human microsomes assessed as half life; type: ADME, Microsome
In short: (§1)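 Run at RTI International. Covers plasma protein binding (mouse, human; percent free), CACO-2 permeability and efflux, and microsomal stability (mouse and human microsomes) giving half-life.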

CYP2C8 = CYP2C8 (Homo sapiens, UniProt P10632); test: Inhibition of CYP2C8 (unknown origin) at 10 uM relative to control; type: ADME
[15] = Permeability of the compound from apical to basolateral side in human Caco-2 cells; type: ADME, cell-based; conditions: read-out: permeability
[16] = Permeability of the compound from basolateral to apical side in human Caco-2 cells; type: ADME, cell-based; conditions: read-out: permeability; in short: as §1
CYP2D6 = CYP2D6 (Homo sapiens, UniProt P10635); test: Inhibition of CYP2D6 (unknown origin) at 10 uM relative to control; type: ADME
[17] = Thermodynamic solubility of the compound at pH 7.4; type: physicochemical; conditions: buffer, read-out: Therm_solubility
In short: (§2)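 Run at Charles River (Worcester). Plasma protein binding was measured in mouse, dog and human plasma. Thermodynamic solubility was measured in buffer at pH 7.4.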

[18] = target: Voltage-gated inwardly rectifying potassium channel KCNH2 (Homo sapiens, UniProt Q12809); test: Inhibition of human ERG
In short: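 hERG channel inhibition was measured on the IonWorks Barracuda automated patch system. IC50 came from eight-point concentration–response curves with four replicates per concentration.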

[19] = Plasma protein binding in human; type: ADME, cell-free; conditions: read-out: PPB (converted); in short: as §2
Streptococcus pneumoniae = test: Antibacterial activity against Streptococcus pneumoniae by CLSI method; type: functional
Bacillus anthracis = test: Antibacterial activity against Bacillus anthracis by CLSI method; type: functional
Acinetobacter baumannii = test: Antibacterial activity against Acinetobacter baumannii by CLSI method; type: functional
[20] = Plasma protein binding in mouse; type: ADME, cell-free; conditions: read-out: PPB (converted); in short: as §2
Staphylococcus aureus [21] = test: Antibacterial activity against Staphylococcus aureus by CLSI method; type: functional
In short: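 MICs were determined by broth microdilution per CLSI guidelines, in triplicate at minimum. Strains were S. aureus ATCC 29213, MRSA USA300 and a cystic fibrosis respiratory isolate, and ranges are given where seen.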

Staphylococcus aureus [22] = test: Antibacterial activity against fluoroquinolone-resistant methicillin-resistant Staphylococcus aureus by CLSI method; type: functional
In short: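 MICs against ciprofloxacin-resistant MRSA USA300, determined following CLSI guidelines. Each determination was run at least in triplicate, and observed ranges were reported where appropriate.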

[23] = Plasma protein binding in dog; type: ADME, cell-free, Canis lupus familiaris; conditions: read-out: PPB (converted); in short: as §2
Enterococcus sp. = test: Antibacterial activity against Enterococcus sp. by CLSI method; type: functional
[24] = Half life in ICR (CD-1) mouse at 10 mg/kg, iv measured up to 1440 mins by LC-MS/MS analysis; type: ADME, organism-based; conditions: in vivo
In short: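 Male ICR (CD-1) mice, 22 ± 2 g, given the free base in DMSO/Solutol HS-15/0.9% NaCl (5/5/90, v/v/v), IV at 10 mg/kg or PO at 50 mg/kg; 24 mice per route, three per timepoint. Plasma was taken by cardiac puncture at 3–1440 min (IV) or 10–1440 min (PO), measured by LC-MS/MS, and parameters were derived by noncompartmental analysis.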

DNA gyrase [25] = target: DNA gyrase (Staphylococcus aureus, UniProt P0A0K8+P20831, D83N); test: Inhibition of Staphylococcus aureus DNA Gyrase D83N mutant assessed as reduction in supercoiling pBR322 DNA by measuring relaxation by bromophenol blue staining based TAE gel method

5-hydroxytryptamine receptor 2B (Homo sapiens), sequence (P41595 whole entry): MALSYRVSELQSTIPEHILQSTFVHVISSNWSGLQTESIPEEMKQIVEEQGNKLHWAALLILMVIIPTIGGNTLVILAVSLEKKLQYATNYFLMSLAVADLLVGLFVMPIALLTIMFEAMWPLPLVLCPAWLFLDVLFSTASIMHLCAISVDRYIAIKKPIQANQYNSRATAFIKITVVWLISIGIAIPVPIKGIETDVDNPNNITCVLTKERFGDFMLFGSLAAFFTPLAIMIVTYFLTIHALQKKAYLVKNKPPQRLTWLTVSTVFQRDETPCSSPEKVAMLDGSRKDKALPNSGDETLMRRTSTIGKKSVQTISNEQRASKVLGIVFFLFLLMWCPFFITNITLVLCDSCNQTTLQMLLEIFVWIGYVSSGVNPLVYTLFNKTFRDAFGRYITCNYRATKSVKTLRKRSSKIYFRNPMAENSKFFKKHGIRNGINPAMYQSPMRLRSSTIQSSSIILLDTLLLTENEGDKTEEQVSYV
CYP2B6, sequence (P20813 whole entry): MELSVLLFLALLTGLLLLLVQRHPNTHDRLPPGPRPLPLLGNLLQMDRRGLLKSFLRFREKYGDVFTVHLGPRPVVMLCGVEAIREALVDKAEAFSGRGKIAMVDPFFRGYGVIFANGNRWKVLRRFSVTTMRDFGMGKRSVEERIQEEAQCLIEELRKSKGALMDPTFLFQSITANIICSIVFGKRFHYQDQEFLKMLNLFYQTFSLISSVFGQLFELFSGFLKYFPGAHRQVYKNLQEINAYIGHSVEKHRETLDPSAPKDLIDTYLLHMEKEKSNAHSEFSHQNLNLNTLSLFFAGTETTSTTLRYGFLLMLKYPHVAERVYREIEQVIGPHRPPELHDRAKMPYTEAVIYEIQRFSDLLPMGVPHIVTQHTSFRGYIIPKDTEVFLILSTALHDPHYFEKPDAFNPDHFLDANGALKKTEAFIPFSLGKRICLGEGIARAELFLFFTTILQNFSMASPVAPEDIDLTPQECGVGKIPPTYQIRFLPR
CYP2C8, sequence (P10632 whole entry): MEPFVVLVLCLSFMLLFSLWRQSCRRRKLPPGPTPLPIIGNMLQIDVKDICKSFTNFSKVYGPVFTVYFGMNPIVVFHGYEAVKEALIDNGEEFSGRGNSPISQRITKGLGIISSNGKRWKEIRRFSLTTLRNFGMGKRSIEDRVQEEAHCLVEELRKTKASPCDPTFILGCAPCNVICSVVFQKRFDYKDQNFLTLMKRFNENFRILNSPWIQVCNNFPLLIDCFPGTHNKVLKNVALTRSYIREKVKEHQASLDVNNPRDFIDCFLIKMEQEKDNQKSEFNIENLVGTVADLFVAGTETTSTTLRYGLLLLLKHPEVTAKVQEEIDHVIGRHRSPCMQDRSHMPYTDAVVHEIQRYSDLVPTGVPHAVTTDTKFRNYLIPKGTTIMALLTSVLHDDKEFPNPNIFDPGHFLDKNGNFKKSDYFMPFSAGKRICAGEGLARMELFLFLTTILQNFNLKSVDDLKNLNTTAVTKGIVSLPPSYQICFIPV
CYP2D6, sequence (P10635 whole entry): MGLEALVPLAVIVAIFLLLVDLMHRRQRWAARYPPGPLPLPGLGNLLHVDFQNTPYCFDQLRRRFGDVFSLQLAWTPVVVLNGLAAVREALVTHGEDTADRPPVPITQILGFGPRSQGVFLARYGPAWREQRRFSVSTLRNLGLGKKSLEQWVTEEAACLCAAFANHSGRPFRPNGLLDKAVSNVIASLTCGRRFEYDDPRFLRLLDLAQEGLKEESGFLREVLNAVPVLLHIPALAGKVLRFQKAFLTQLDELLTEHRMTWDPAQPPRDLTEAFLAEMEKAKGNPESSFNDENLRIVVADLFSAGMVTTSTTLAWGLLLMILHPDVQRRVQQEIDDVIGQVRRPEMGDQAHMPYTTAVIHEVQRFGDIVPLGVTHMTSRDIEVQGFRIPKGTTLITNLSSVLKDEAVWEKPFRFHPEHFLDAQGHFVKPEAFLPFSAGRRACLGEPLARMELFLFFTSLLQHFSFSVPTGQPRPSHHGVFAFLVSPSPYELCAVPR
CYP1A2, sequence (P05177 whole entry): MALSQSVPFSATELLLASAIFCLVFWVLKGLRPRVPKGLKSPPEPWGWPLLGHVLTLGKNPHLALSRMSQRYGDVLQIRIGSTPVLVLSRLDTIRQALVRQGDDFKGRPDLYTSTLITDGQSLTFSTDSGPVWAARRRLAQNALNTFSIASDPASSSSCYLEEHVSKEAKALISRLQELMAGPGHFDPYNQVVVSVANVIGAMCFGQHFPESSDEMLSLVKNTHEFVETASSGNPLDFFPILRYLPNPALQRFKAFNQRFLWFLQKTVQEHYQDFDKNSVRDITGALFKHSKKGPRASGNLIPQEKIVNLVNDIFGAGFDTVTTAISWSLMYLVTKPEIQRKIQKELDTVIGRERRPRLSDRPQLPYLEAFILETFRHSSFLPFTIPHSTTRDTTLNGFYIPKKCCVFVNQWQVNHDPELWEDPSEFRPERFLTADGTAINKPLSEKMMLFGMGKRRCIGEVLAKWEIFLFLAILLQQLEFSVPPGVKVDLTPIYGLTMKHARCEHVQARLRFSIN
CYP2C19, sequence (P33261 whole entry): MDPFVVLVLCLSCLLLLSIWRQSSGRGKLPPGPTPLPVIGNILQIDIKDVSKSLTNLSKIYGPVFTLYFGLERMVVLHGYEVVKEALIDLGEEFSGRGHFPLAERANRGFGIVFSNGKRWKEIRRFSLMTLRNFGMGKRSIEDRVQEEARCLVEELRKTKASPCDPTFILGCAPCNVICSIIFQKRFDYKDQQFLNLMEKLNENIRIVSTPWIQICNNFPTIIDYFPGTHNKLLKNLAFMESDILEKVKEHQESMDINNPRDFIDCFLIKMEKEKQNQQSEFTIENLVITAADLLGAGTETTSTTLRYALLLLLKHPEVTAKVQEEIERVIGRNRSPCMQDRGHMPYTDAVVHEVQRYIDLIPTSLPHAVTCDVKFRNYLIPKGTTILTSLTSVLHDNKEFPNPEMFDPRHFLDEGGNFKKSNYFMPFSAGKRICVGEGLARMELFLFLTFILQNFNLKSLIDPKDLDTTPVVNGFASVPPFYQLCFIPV
Voltage-gated inwardly rectifying potassium channel KCNH2, sequence (Q12809 whole entry): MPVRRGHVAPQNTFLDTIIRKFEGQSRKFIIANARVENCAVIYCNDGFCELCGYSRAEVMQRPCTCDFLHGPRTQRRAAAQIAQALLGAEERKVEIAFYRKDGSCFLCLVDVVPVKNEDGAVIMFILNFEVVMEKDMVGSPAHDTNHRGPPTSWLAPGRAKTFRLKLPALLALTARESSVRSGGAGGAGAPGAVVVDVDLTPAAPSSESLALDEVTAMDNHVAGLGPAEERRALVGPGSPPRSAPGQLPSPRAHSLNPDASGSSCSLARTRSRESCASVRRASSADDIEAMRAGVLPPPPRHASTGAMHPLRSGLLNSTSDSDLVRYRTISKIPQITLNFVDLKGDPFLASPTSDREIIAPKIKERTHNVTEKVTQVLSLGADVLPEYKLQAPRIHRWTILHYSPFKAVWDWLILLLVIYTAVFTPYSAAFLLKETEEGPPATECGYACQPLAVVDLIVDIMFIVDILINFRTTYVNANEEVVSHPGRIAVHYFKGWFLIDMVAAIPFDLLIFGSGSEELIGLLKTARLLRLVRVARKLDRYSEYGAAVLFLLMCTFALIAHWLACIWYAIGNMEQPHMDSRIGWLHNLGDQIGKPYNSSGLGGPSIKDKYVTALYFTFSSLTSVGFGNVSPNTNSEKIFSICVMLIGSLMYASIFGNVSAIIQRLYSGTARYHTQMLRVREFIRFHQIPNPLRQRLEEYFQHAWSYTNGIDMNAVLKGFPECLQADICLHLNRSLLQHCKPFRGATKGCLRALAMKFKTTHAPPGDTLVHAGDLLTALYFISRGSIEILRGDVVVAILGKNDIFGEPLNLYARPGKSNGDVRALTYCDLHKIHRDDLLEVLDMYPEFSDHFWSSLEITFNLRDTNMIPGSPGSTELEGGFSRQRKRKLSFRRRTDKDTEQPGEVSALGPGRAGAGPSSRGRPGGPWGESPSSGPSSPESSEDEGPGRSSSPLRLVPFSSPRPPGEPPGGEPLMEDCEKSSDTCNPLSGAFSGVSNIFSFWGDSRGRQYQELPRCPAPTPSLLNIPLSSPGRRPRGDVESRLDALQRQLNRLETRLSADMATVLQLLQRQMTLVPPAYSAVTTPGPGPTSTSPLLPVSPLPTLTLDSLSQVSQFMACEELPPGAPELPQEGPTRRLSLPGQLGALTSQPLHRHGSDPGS
Acetylcholinesterase (Homo sapiens), sequence (P22303 whole entry): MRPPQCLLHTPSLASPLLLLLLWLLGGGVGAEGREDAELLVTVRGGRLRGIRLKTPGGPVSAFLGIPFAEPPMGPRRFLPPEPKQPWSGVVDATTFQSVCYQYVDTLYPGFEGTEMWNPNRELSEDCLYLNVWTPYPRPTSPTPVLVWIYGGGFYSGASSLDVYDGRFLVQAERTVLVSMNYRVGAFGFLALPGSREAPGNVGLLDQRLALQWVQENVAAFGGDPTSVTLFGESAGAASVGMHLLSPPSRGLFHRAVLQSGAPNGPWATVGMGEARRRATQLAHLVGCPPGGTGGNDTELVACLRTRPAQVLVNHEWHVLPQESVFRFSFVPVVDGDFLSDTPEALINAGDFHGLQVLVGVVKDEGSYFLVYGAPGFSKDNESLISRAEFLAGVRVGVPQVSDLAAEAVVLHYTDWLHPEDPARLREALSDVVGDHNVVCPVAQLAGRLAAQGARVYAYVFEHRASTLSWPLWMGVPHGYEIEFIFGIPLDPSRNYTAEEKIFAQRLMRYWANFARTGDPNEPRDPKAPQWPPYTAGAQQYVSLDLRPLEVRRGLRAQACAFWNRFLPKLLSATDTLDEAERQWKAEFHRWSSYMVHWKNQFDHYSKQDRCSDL

| SMILES | IC50 (Topoisomerase IV) | MIC (Staphylococcus aureus [3]) | MIC (Staphylococcus aureus [4]) | MIC (Staphylococcus aureus [5]) | IC50 (DNA gyrase [6]) | IC50 [7] | MIC (Staphylococcus aureus [8]) | MIC (Staphylococcus aureus [9]) | MIC50 (Streptococcus pneumoniae) | MIC50 (Bacillus anthracis) | MIC90 (Bacillus anthracis) | MIC50 (Acinetobacter baumannii) | MIC50 (Staphylococcus aureus [21]) | MIC50 (Enterococcus sp.) | other results |
| --- | --- | --- | --- | --- | --- | --- | --- | --- | --- | --- | --- | --- | --- | --- | --- |
| COc1ccc2nccc(CCN3CCC(NCc4cc5c(cn4)OCCO5)CC3)c2c1 |  |  |  |  |  |  |  |  |  |  |  |  |  |  | intrinsic clearance (CLint) [1]: 2150 µL/min/mg; half-life at 2 µM [2]: 2.54 min |
| COc1ccc2ncc(F)c(C(O)C[C@H]3OC[C@H](NCc4ccc5c(n4)NC(=O)CS5)CO3)c2c1 (mixture of isomers) | 1.5 µM | 4 mg/L (≈ 7.99 µM) | 0.25 mg/L (≈ 0.499 µM) | ≤ 0.25 mg/L | 0.33 µM | > 50 µM | 0.25 mg/L (≈ 0.499 µM) | 0.5 mg/L (≈ 0.999 µM) |  |  |  |  |  |  | IC50 (K562): 56 µM |
| COc1ccc2ncc(F)c(C(O)C[C@H]3OC[C@H](NCc4cc5c(nn4)OCCS5)CO3)c2n1 (mixture of isomers) | 11 µM | 8 mg/L (≈ 16.3 µM) | 0.5 mg/L (≈ 1.02 µM) | 0.5 mg/L (≈ 1.02 µM) | 0.24 µM |  | 1 mg/L (≈ 2.04 µM) | 0.5 mg/L (≈ 1.02 µM) |  |  |  |  |  |  | inhibition at 10 µM (CYP2C9): > 50%; inhibition at 10 µM (CYP2B6): > 50%; inhibition at 10 µM (CYP1A2): > 50%; inhibition at 10 µM (CYP2C19): > 50%; inhibition [10]: > 45%; Ratio IC50 (Staphylococcus aureus [11]): 47; half-life [12]: 21 min; Activity (HepaRG): 17%; inhibition [13]: > 45%; half-life [14]: 26 min; inhibition at 10 µM (CYP2C8): > 50%; Papp A→B [15]: 78.5 nm/s; Papp B→A [16]: 948 nm/s; inhibition at 10 µM (CYP2D6): > 50% |
| COc1ccc2ncc(F)c(C(O)C[C@H]3OC[C@H](NCc4ccc5c(c4)OCCO5)CO3)c2c1 (mixture of isomers) | 5.5 µM | 2 mg/L (≈ 4.25 µM) | 0.125 mg/L (≈ 0.266 µM) | 0.125 mg/L (≈ 0.266 µM) | 0.064 µM | 23.8 µM | 0.125 mg/L (≈ 0.266 µM) | 0.125 mg/L (≈ 0.266 µM) | 1 mg/L (≈ 2.13 µM) | 2 mg/L (≈ 4.25 µM) | 8 mg/L (≈ 17 µM) | 32 mg/L (≈ 68 µM) | 0.12 mg/L (≈ 0.255 µM) | 0.12 mg/L (≈ 0.255 µM) | solubility thermodynamic [17]: 186 µM (≈ 87.5 µg/mL); IC50 [18]: 8 µM; fraction unbound [19]: 0.11; fraction unbound [20]: 0.11; intrinsic clearance (CLint) [1]: 835 µL/min/mg; MIC (Staphylococcus aureus [22]): 0.25 mg/L (≈ 0.531 µM); half-life at 2 µM [2]: 6.54 min; fraction unbound [23]: 0.11 |
| COc1ccc2ncc(F)c(C[C@H](O)[C@@H]3CC[C@@H](NCc4cc5c(nn4)OCCS5)CO3)c2n1 |  |  |  |  |  |  |  |  |  |  |  |  |  |  | half-life [24]: 18.6 min |
| COc1ccc2ncc(F)c(C[C@H](O)[C@H]3OC[C@H](NCc4ccc5c(c4)OCCO5)CO3)c2n1 | 0.38 µM | 4 mg/L (≈ 8.48 µM) | 0.125 mg/L (≈ 0.265 µM) | 0.125 mg/L (≈ 0.265 µM) | 0.06 µM | 30.5 µM | 0.125 mg/L (≈ 0.265 µM) | 0.125 mg/L (≈ 0.265 µM) | 0.5 mg/L (≈ 1.06 µM) | 1 mg/L (≈ 2.12 µM) | 4 mg/L (≈ 8.48 µM) | 16 mg/L (≈ 33.9 µM) | 0.06 mg/L (≈ 0.127 µM) | 0.06 mg/L (≈ 0.127 µM) | IC50 (DNA gyrase [25]): 2.7 µM |
| COc1ccc2ncc(F)c(C[C@H](O)[C@H]3OC[C@H](NCc4cc5c(cn4)OCCO5)CO3)c2n1 | 1.3 µM | 4 mg/L (≈ 8.47 µM) | 0.125 mg/L (≈ 0.265 µM) | 0.25 mg/L (≈ 0.529 µM) | 0.039 µM | 145 µM | ≤ 0.25 mg/L | 0.125 mg/L (≈ 0.265 µM) | 0.5 mg/L (≈ 1.06 µM) | 2 mg/L (≈ 4.23 µM) | 8 mg/L (≈ 16.9 µM) | 64 mg/L (≈ 135 µM) | 0.25 mg/L (≈ 0.529 µM) | 0.12 mg/L (≈ 0.254 µM) | IC50 (DNA gyrase [25]): 13 µM |
